In ChEMBL document CHEMBL4808239, “Challenges of short substrate analogues as SARS-CoV-2 main protease inhibitors” (Bioorg Med Chem Lett, 2021):
Activity calls are given as the source filed them. The rule behind the calls is not given here. Starred links: 1 amine or outer side, 2 acyl side, 3 side chain; linkers in the order of their positions; H or OH if unused. Non-standard residues stand in square brackets, D forms with d. Residues, ends and D or L forms follow the SMILES beside them. X1 = N#Cc1cc(C[C@H](N[*:1])C(=O)[*:2])ccn1; Tle = CC(C)(C)[C@H](N)C(=O)O; Thz = O=C(O)[C@@H]1CSCN1; Abu = CC[C@H](N)C(=O)O

What was measured:
[1] = target: Replicase polyprotein 1ab (Severe acute respiratory syndrome coronavirus 2, UniProt P0DTD1); assay: Inhibition of SARS CoV-2 main protease using DABCYL-KTSAVLQ1SGFRKM-E(EDANS)-NH2 as substrate by FRET based assay
[2] = target: Replicase polyprotein 1ab (Severe acute respiratory syndrome coronavirus 2) (UniProt P0DTD1); assay: Binding affinity to SARS CoV-2 15N/2H-labeled main protease assessed as chemical pertubations at 100 uM by 15HSQC-NMR spectrum analysis
Procedure, shortened: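 Wild-type main protease, ¹⁵N/²H-labelled, expressed with His6 tag, Ni-NTA purified and tag-cleaved. [¹⁵N,¹H]-HSQC spectra recorded at 25 °C (600/800 MHz) with and without compound and overlaid to look for chemical shift changes.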

`CC(C)C[C@@H]1NC(=O)[C@H](C(C)C)NC(=O)[C@H](C)NC(=O)[C@H](C)NC(=O)[C@@H]2CSC(=N2)c2cc(ccn2)C[C@@H](C(N)=O)NC(=O)[C@H](C)NC(=O)[C@H](CC(N)=O)NC1=O` showed an IC50 [1] of over 100 µM.
For `CC(C)C[C@@H]1NC(=O)[C@H](C(C)C)NC(=O)[C@H](C(C)C)NC(=O)[C@@H]2CSC(=N2)c2cc(ccn2)C[C@@H](C(N)=O)NC(=O)[C@H](CCC(N)=O)NC1=O`, the Activity [2] was “inactive”.
For `CC(C)C[C@@H]1NC(=O)[C@H](C(C)C)NC(=O)[C@H](C)NC(=O)[C@H](C)NC(=O)[C@@H]2CSC(=N2)c2cc(ccn2)C[C@@H](C(N)=O)NC(=O)[C@H](C)NC(=O)[C@H](CCC(N)=O)NC1=O`, the Activity [2] was “inactive”.
`CC(C)C[C@@H]1NC(=O)[C@H](C(C)C)NC(=O)[C@H](C(C)C)NC(=O)[C@@H]2CSC(=N2)c2cc(ccn2)C[C@@H](C(N)=O)NC(=O)[C@H](CCC(=O)O)NC1=O` showed an IC50 [1] of over 100 µM.
In the case of `CC(C)C[C@H](NC(=O)[C@@H](NC(=O)[C@H](C)NC(=O)[C@H](C)NC(=O)[C@@H]1CSCN1)C(C)C)C(=O)N[C@@H](CCC(N)=O)C(=O)N[C@@H](C)C(=O)N[C@@H](Cc1ccnc(C#N)c1)C(N)=O` (H-[Thz]AAVLQA[X1]-NH2), the IC50 [1] is reported as over 100 µM.
For `CC(C)C[C@@H]1NC(=O)[C@H](CCCNC(=N)N)NC(=O)[C@H](C)NC(=O)[C@@H]2CSC(=N2)c2cc(ccn2)C[C@@H](C(N)=O)NC(=O)[C@H](CCC(=O)O)NC1=O`, the IC50 [1] was over 100 µM.
`CC(C)C[C@@H]1NC(=O)[C@H](C(C)C)NC(=O)[C@@H]2CSC(=N2)c2cc(ccn2)C[C@@H](C(N)=O)NC(=O)[C@H](CO)NC(=O)[C@H](CCC(N)=O)NC1=O` gave an IC50 [1] of over 100 µM.
For `CC[C@H](NC(C)=O)C(=O)N[C@H](C(=O)N[C@@H](CC(C)C)C(=O)N[C@@H](CCC(N)=O)C(N)=O)C(C)(C)C` (Ac-[Abu][Tle]LQ-NH2), the IC50 [1] was over 100 µM.
